How the values were obtained:
Assay type in all cases: toxicity, cell-based
U2OS [1] = experiment: Incucyte cell viability with U2OS; conditions: human, 10 µM, compound concentration 10 uM; also: filed as whole numbers so only -1 and 0 and 1 occur
HEK-293T = experiment: Incucyte cell viability with HEK293T; conditions: human, 10 µM, compound concentration 10 uM; also: filed as whole numbers so only -1 and 0 and 1 occur
U2OS [2] = experiment: Multiplex assay against U2OS; conditions: human
Summary of the method: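 Values for tubulin, mitochondrial-mass and membrane-permeability phenotypes are per cents of cells with healthy nuclei. These cells were identified by CellPathfinder machine-learning gating of live cells that had been stained at seeding with Hoechst33342, BioTracker Green Microtubule Cytoskeleton Dye, MitoTracker Red and Annexin V Alexa Fluor 680 and imaged on a CQ1 microscope at 37°C and 5% CO2 after compound addition. The gating first set Hoechst high-intensity objects apart from normal cells, then split normal cells into healthy, pyknosed or fragmented nuclei, and pyknosed cells into mitotic or apoptotic.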

Fibroblast = experiment: Incucyte cell viability with human fibroblast; conditions: 10 µM, compound concentration 10 uM; also: filed as whole numbers so only -1 and 0 and 1 occur
[3] = 0 h, replicate number 1, timepoint 0 hours
[4] = 12 h, replicate number 1, timepoint 12 hours
[5] = 18 h, replicate number 1, timepoint 18 hours
[6] = 24 h, replicate number 1, timepoint 24 hours
[7] = 6 h, replicate number 1, timepoint 6 hours
[8] = 12 h, 1 µM, compound concentration 1 uM, replicate 1
[9] = 12 h, 1 µM, compound concentration 1 uM, replicate 2
[10] = 12 h, 10 µM, compound concentration 10 uM, replicate 1
[11] = 12 h, 10 µM, compound concentration 10 uM, replicate 2
[12] = 24 h, 1 µM, compound concentration 1 uM, replicate 1
[13] = 24 h, 1 µM, compound concentration 1 uM, replicate 2
[14] = 24 h, 10 µM, compound concentration 10 uM, replicate 1
[15] = 24 h, 10 µM, compound concentration 10 uM, replicate 2
[16] = 48 h, 1 µM, compound concentration 1 uM, replicate 1
[17] = 48 h, 1 µM, compound concentration 1 uM, replicate 2
[18] = 48 h, 10 µM, compound concentration 10 uM, replicate 1
[19] = 48 h, 10 µM, compound concentration 10 uM, replicate 2

CCCn1c(=O)c2[nH]c(C34CC5CC(CC3C5)C4)nc2n(CCC)c1=O [ROLOFYLLINE]
Growth Rate (U2OS [1]; [3]): 1
Growth Rate (U2OS [1]; 0 h, replicate number 2, timepoint 0 hours): 0
Growth Rate (U2OS [1]; 6 h, replicate number 2, timepoint 6 hours): 1
Growth Rate (U2OS [1]; [4]): 1
Growth Rate (U2OS [1]; [5]): 1
Growth Rate (U2OS [1]; [6]): 1
Growth Rate (HEK-293T; [3]): 0
Growth Rate (HEK-293T; [7]): 0
Growth Rate (HEK-293T; [4]): 0
Growth Rate (HEK-293T; [5]): 0
Growth Rate (HEK-293T; [6]): 0
Population Apoptotic (%) (U2OS [2]; [8]): 50%
Population Fragmented Nuclei (%) (U2OS [2]; [8]): 14%
Population Healthy Nuclei (%) (U2OS [2]; [8]): 77%
Population Hoechst High Intensity Objects (%) (U2OS [2]; [8]): 7%
Population Membrane Permeable-Phenotype (%) (U2OS [2]; [8]): 9%
Population Mitochondria Different-Phenotype (%) (U2OS [2]; [8]): 8%
Population Mitotic Cells (%) (U2OS [2]; [8]): 50%
Population Normal (%) (U2OS [2]; [8]): 92%
Population Pyknosed Nuclei (%) (U2OS [2]; [8]): 8%
Population Tubulin-Different-Phenotype (%) (U2OS [2]; [8]): 18%
Total Cell Count (U2OS [2]; [8]): 123
Population Apoptotic (%) (U2OS [2]; [9]): 71%
Population Fragmented Nuclei (%) (U2OS [2]; [9]): 4%
Population Healthy Nuclei (%) (U2OS [2]; [9]): 88%
Population Hoechst High Intensity Objects (%) (U2OS [2]; [9]): 3%
Population Membrane Permeable-Phenotype (%) (U2OS [2]; [9]): 12%
Population Mitochondria Different-Phenotype (%) (U2OS [2]; [9]): 15%
Population Mitotic Cells (%) (U2OS [2]; [9]): 28%
Population Normal (%) (U2OS [2]; [9]): 96%
Population Pyknosed Nuclei (%) (U2OS [2]; [9]): 7%
Population Tubulin-Different-Phenotype (%) (U2OS [2]; [9]): 20%
Total Cell Count (U2OS [2]; [9]): 81
Population Apoptotic (%) (U2OS [2]; [10]): 58%
Population Fragmented Nuclei (%) (U2OS [2]; [10]): 7%
Population Healthy Nuclei (%) (U2OS [2]; [10]): 76%
Population Hoechst High Intensity Objects (%) (U2OS [2]; [10]): 13%
Population Membrane Permeable-Phenotype (%) (U2OS [2]; [10]): 32%
Population Mitochondria Different-Phenotype (%) (U2OS [2]; [10]): 80%
Population Mitotic Cells (%) (U2OS [2]; [10]): 41%
Population Normal (%) (U2OS [2]; [10]): 86%
Population Pyknosed Nuclei (%) (U2OS [2]; [10]): 17%
Population Tubulin-Different-Phenotype (%) (U2OS [2]; [10]): 97%
Population Apoptotic (%) (U2OS [2]; [11]): 55%
Population Fragmented Nuclei (%) (U2OS [2]; [11]): 13%
Population Healthy Nuclei (%) (U2OS [2]; [11]): 74%
Population Hoechst High Intensity Objects (%) (U2OS [2]; [11]): 3%
Population Membrane Permeable-Phenotype (%) (U2OS [2]; [11]): 46%
Population Mitochondria Different-Phenotype (%) (U2OS [2]; [11]): 73%
Population Mitotic Cells (%) (U2OS [2]; [11]): 44%
Population Normal (%) (U2OS [2]; [11]): 96%
Population Pyknosed Nuclei (%) (U2OS [2]; [11]): 12%
Population Tubulin-Different-Phenotype (%) (U2OS [2]; [11]): 100%
Total Cell Count (U2OS [2]; [11]): 99
Population Apoptotic (%) (U2OS [2]; [12]): 50%
Population Fragmented Nuclei (%) (U2OS [2]; [12]): 9%
Population Healthy Nuclei (%) (U2OS [2]; [12]): 74%
Population Hoechst High Intensity Objects (%) (U2OS [2]; [12]): 2%
Population Membrane Permeable-Phenotype (%) (U2OS [2]; [12]): 5%
Population Mitochondria Different-Phenotype (%) (U2OS [2]; [12]): 5%
Population Mitotic Cells (%) (U2OS [2]; [12]): 50%
Population Normal (%) (U2OS [2]; [12]): 97%
Population Pyknosed Nuclei (%) (U2OS [2]; [12]): 15%
Population Tubulin-Different-Phenotype (%) (U2OS [2]; [12]): 10%
Total Cell Count (U2OS [2]; [12]): 136
Population Apoptotic (%) (U2OS [2]; [13]): 40%
Population Fragmented Nuclei (%) (U2OS [2]; [13]): 7%
Population Healthy Nuclei (%) (U2OS [2]; [13]): 88%
Population Hoechst High Intensity Objects (%) (U2OS [2]; [13]): 5%
Population Membrane Permeable-Phenotype (%) (U2OS [2]; [13]): 6%
Population Mitochondria Different-Phenotype (%) (U2OS [2]; [13]): 11%
Population Mitotic Cells (%) (U2OS [2]; [13]): 60%
Population Normal (%) (U2OS [2]; [13]): 94%
Population Pyknosed Nuclei (%) (U2OS [2]; [13]): 4%
Population Tubulin-Different-Phenotype (%) (U2OS [2]; [13]): 15%
Total Cell Count (U2OS [2]; [13]): 83
Population Apoptotic (%) (U2OS [2]; [14]): 60%
Population Fragmented Nuclei (%) (U2OS [2]; [14]): 13%
Population Healthy Nuclei (%) (U2OS [2]; [14]): 60%
Population Hoechst High Intensity Objects (%) (U2OS [2]; [14]): 10%
Population Membrane Permeable-Phenotype (%) (U2OS [2]; [14]): 38%
Population Mitochondria Different-Phenotype (%) (U2OS [2]; [14]): 84%
Population Mitotic Cells (%) (U2OS [2]; [14]): 39%
Population Normal (%) (U2OS [2]; [14]): 89%
Population Pyknosed Nuclei (%) (U2OS [2]; [14]): 26%
Population Tubulin-Different-Phenotype (%) (U2OS [2]; [14]): 98%
Total Cell Count (U2OS [2]; [14]): 105
Population Apoptotic (%) (U2OS [2]; [15]): 56%
Population Fragmented Nuclei (%) (U2OS [2]; [15]): 9%
Population Healthy Nuclei (%) (U2OS [2]; [15]): 58%
Population Hoechst High Intensity Objects (%) (U2OS [2]; [15]): 5%
Population Membrane Permeable-Phenotype (%) (U2OS [2]; [15]): 41%
Population Mitochondria Different-Phenotype (%) (U2OS [2]; [15]): 81%
Population Mitotic Cells (%) (U2OS [2]; [15]): 43%
Population Normal (%) (U2OS [2]; [15]): 94%
Population Pyknosed Nuclei (%) (U2OS [2]; [15]): 31%
Population Tubulin-Different-Phenotype (%) (U2OS [2]; [15]): 100%
Total Cell Count (U2OS [2]; [15]): 120
Population Apoptotic (%) (U2OS [2]; [16]): 72%
Population Fragmented Nuclei (%) (U2OS [2]; [16]): 9%
Population Healthy Nuclei (%) (U2OS [2]; [16]): 78%
Population Hoechst High Intensity Objects (%) (U2OS [2]; [16]): 4%
Population Membrane Permeable-Phenotype (%) (U2OS [2]; [16]): 2%
Population Mitochondria Different-Phenotype (%) (U2OS [2]; [16]): 10%
Population Mitotic Cells (%) (U2OS [2]; [16]): 27%
Population Normal (%) (U2OS [2]; [16]): 95%
Population Pyknosed Nuclei (%) (U2OS [2]; [16]): 12%
Population Tubulin-Different-Phenotype (%) (U2OS [2]; [16]): 10%
Total Cell Count (U2OS [2]; [16]): 168
Population Apoptotic (%) (U2OS [2]; [17]): 43%
Population Fragmented Nuclei (%) (U2OS [2]; [17]): 5%
Population Healthy Nuclei (%) (U2OS [2]; [17]): 84%
Population Hoechst High Intensity Objects (%) (U2OS [2]; [17]): 2%
Population Membrane Permeable-Phenotype (%) (U2OS [2]; [17]): 8%
Population Mitochondria Different-Phenotype (%) (U2OS [2]; [17]): 21%
Population Mitotic Cells (%) (U2OS [2]; [17]): 56%
Population Normal (%) (U2OS [2]; [17]): 97%
Population Pyknosed Nuclei (%) (U2OS [2]; [17]): 9%
Population Tubulin-Different-Phenotype (%) (U2OS [2]; [17]): 17%
Total Cell Count (U2OS [2]; [17]): 103
Population Apoptotic (%) (U2OS [2]; [18]): 69%
Population Fragmented Nuclei (%) (U2OS [2]; [18]): 18%
Population Healthy Nuclei (%) (U2OS [2]; [18]): 43%
Population Hoechst High Intensity Objects (%) (U2OS [2]; [18]): 12%
Population Membrane Permeable-Phenotype (%) (U2OS [2]; [18]): 35%
Population Mitochondria Different-Phenotype (%) (U2OS [2]; [18]): 60%
Population Mitotic Cells (%) (U2OS [2]; [18]): 30%
Population Normal (%) (U2OS [2]; [18]): 87%
Population Pyknosed Nuclei (%) (U2OS [2]; [18]): 37%
Population Tubulin-Different-Phenotype (%) (U2OS [2]; [18]): 96%
Total Cell Count (U2OS [2]; [18]): 157
Population Apoptotic (%) (U2OS [2]; [19]): 66%
Population Fragmented Nuclei (%) (U2OS [2]; [19]): 19%
Population Healthy Nuclei (%) (U2OS [2]; [19]): 39%
Population Hoechst High Intensity Objects (%) (U2OS [2]; [19]): 4%
Population Membrane Permeable-Phenotype (%) (U2OS [2]; [19]): 81%
Population Mitochondria Different-Phenotype (%) (U2OS [2]; [19]): 68%
Population Mitotic Cells (%) (U2OS [2]; [19]): 33%
Population Normal (%) (U2OS [2]; [19]): 95%
Population Pyknosed Nuclei (%) (U2OS [2]; [19]): 40%
Population Tubulin-Different-Phenotype (%) (U2OS [2]; [19]): 100%
Total Cell Count (U2OS [2]; [19]): 168
Growth Rate (Fibroblast; [3]): 0
Growth Rate (Fibroblast; [7]): 0
Growth Rate (Fibroblast; [4]): 0
Growth Rate (Fibroblast; [5]): 0
Growth Rate (Fibroblast; [6]): 0

— ChEMBL document CHEMBL4689842, “EUbOPEN Chemogenomics Library wave 1” (2021)
